Values after ≈ are worked out from the molar mass of the structure shown.
How the values were obtained:
Assay type in all cases: functional
[1] = test system: Cyberlindnera jadinii; test: Antimicrobial activity against Candida utilis ATCC 9226 after 2 days by twofold serial broth dilution method; settings: Williopsis jadinii, ATCC 9226, 48 h
Outline: (§1)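 Yeasts were grown in 2.5% malt extract broth. Twofold serial broth dilution used compound in DMF (1% DMF final), with a top concentration of 800 µg/ml. After 2 days of stationary culture, turbidity was read at OD 660 nm. MIC was the lowest concentration with no growth. Checkerboard combinations with polygodial were tested at least twice per fungus.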

[2] = test system: Staphylococcus aureus; test: Antimicrobial activity against Staphylococcus aureus ATCC 12598 after 2 days by twofold serial broth dilution method; settings: ATCC 12598, 48 h
Outline: (§2)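 ATCC strains were revived from freeze-dried stock, then grown in medium of 0.8% nutrient broth, 0.5% yeast extract and 0.1% glucose. Twofold serial broth dilution used compound in DMF (1% DMF final), with a top concentration of 800 µg/ml. Cultures were stationary for 2 days, and growth was read as turbidity at OD 660 nm. MIC was the lowest concentration with no growth.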

[3] = test system: Streptococcus mutans; test: Antimicrobial activity against Streptococcus mutans ATCC 25175 after 2 days by twofold serial broth dilution method; settings: ATCC 25175, 48 h
Outline: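 ATCC strain grown in 3.7% brain heart infusion broth. Twofold serial broth dilution used compound dissolved in DMF (1% DMF final), with a top concentration of 800 µg/ml. After 2 days of stationary culture, growth was read as turbidity at OD 660 nm. MIC was the lowest concentration with no growth.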

[4] = test system: Pseudomonas aeruginosa; test: Antimicrobial activity against Pseudomonas aeruginosa ATCC 10145 after 2 days by twofold serial broth dilution method; settings: ATCC 10145, 48 h; outline: as §2
[5] = test system: Klebsiella aerogenes; test: Antimicrobial activity against Enterobacter aerogenes ATCC 13048 after 2 days by twofold serial broth dilution method; settings: ATCC 13048, 48 h; outline: as §2
[6] = test system: Malassezia furfur; test: Antimicrobial activity against Pityrosporum ovale ATCC 14521 by twofold serial broth dilution method
Outline: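 Medium: 1% bactopeptone, 0.5% yeast extract, 1% glucose and 0.1% corn oil. Twofold broth dilution used compound in DMF (1% final), with a top concentration of 800 µg/ml. Culture was stationary for 2 days, and growth was scored visually. MIC was the lowest concentration without growth. Checkerboard combinations with polygodial were tested at least twice.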

[7] = test system: Corynebacterium ammoniagenes; test: Antimicrobial activity against Brevibacterium ammoniagenes ATCC 6872 after 2 days by twofold serial broth dilution method; settings: ATCC 6872, 48 h; outline: as §2
[8] = test system: Bacillus subtilis; test: Antimicrobial activity against Bacillus subtilis ATCC 9372 after 2 days by twofold serial broth dilution method; settings: ATCC 9372, 48 h; outline: as §2
[9] = test system: Penicillium chrysogenum; test: Antimicrobial activity against Penicillium chrysogenum ATCC 10106 after 5 days by twofold serial broth dilution method; settings: ATCC 10106, 120 h
Outline: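 Mould was grown in 2.5% malt extract broth with shaking. Compound in DMF (1% final) was serially diluted twofold, to a maximum of 800 µg/ml. Growth was judged by eye after 5 days. MIC was the lowest concentration showing no growth.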

[10] = test system: Cutibacterium acnes; test: Antimicrobial activity against Propionibacterium acnes ATCC 11827 after 2 days by twofold serial broth dilution method; settings: ATCC 11827, 48 h; outline: as §2
[11] = test system: Saccharomyces cerevisiae; test: Antimicrobial activity against Saccharomyces cerevisiae ATCC 7754 after 2 days by twofold serial broth dilution method; settings: ATCC 7754, 48 h; outline: as §1
[12] = test system: Escherichia coli; test: Antimicrobial activity against Escherichia coli ATCC 9637 after 2 days by twofold serial broth dilution method; settings: ATCC 9637, 48 h; outline: as §2

CC1=CC[C@@H](C(C)(C)O)CC1 [ALPHA-TERPINEOL]
MIC [1]: 800 µg/mL (≈ 5.19 mM) | MIC [2]: > 800 µg/mL | MIC [3]: 400 µg/mL (≈ 2.59 mM) | MIC [4]: > 800 µg/mL | MIC [5]: > 800 µg/mL | MIC [6]: 400 µg/mL (≈ 2.59 mM) | MIC [7]: > 800 µg/mL | MIC [8]: 800 µg/mL (≈ 5.19 mM) | MIC [9]: 400 µg/mL (≈ 2.59 mM) | MIC [10]: 100 µg/mL (≈ 0.648 mM) | MIC [11]: 800 µg/mL (≈ 5.19 mM) | MIC [12]: 800 µg/mL (≈ 5.19 mM)

C/C=C/c1ccc(OC)cc1 [ANETHOLE]
MIC [1]: 200 µg/mL (≈ 1.35 mM) | MIC [2]: > 800 µg/mL | MIC [3]: 200 µg/mL (≈ 1.35 mM) | MIC [4]: > 800 µg/mL | MIC [5]: > 800 µg/mL | MIC [6]: 100 µg/mL (≈ 0.675 mM) | MIC [7]: 200 µg/mL (≈ 1.35 mM) | MIC [8]: 400 µg/mL (≈ 2.7 mM) | MIC [9]: > 800 µg/mL | MIC [10]: 100 µg/mL (≈ 0.675 mM) | MIC [11]: 200 µg/mL (≈ 1.35 mM) | MIC [12]: 200 µg/mL (≈ 1.35 mM)

C=C1CC/C=C(/C)CC[C@@H]2[C@@H]1CC2(C)C [CARYOPHYLLENE]
MIC [1]: > 800 µg/mL | MIC [2]: > 800 µg/mL | MIC [3]: > 800 µg/mL | MIC [4]: > 800 µg/mL | MIC [5]: > 800 µg/mL | MIC [6]: > 800 µg/mL | MIC [7]: 100 µg/mL (≈ 0.489 mM) | MIC [8]: 50 µg/mL (≈ 0.245 mM) | MIC [9]: > 800 µg/mL | MIC [10]: 6.25 µg/mL (≈ 0.0306 mM) | MIC [11]: > 800 µg/mL | MIC [12]: > 800 µg/mL

C=C(C)[C@H]1CC=C(C)CC1 [D-LIMONENE]
MIC [1]: 200 µg/mL (≈ 1.47 mM) | MIC [2]: > 800 µg/mL | MIC [3]: 100 µg/mL (≈ 0.734 mM) | MIC [4]: > 800 µg/mL | MIC [5]: > 800 µg/mL | MIC [6]: 200 µg/mL (≈ 1.47 mM) | MIC [7]: > 800 µg/mL | MIC [8]: 800 µg/mL (≈ 5.87 mM) | MIC [9]: > 800 µg/mL | MIC [10]: 50 µg/mL (≈ 0.367 mM) | MIC [11]: 50 µg/mL (≈ 0.367 mM) | MIC [12]: > 800 µg/mL

CCCCCCCCCCCC(=O)O [DODECANOATE]
MIC [1]: > 800 µg/mL | MIC [2]: > 800 µg/mL | MIC [3]: > 800 µg/mL | MIC [4]: > 800 µg/mL | MIC [5]: > 800 µg/mL | MIC [6]: > 800 µg/mL | MIC [7]: > 800 µg/mL | MIC [8]: > 800 µg/mL | MIC [9]: > 800 µg/mL | MIC [10]: 50 µg/mL (≈ 0.25 mM) | MIC [11]: > 800 µg/mL | MIC [12]: > 800 µg/mL

CC12CCC(CC1)C(C)(C)O2 [EUCALYPTOL]
MIC [1]: > 800 µg/mL | MIC [2]: > 800 µg/mL | MIC [3]: > 800 µg/mL | MIC [4]: > 800 µg/mL | MIC [5]: > 800 µg/mL | MIC [6]: > 800 µg/mL | MIC [7]: > 800 µg/mL | MIC [8]: > 800 µg/mL | MIC [9]: > 800 µg/mL | MIC [10]: 800 µg/mL (≈ 5.19 mM) | MIC [11]: > 800 µg/mL | MIC [12]: > 800 µg/mL

C=CCc1ccc(O)c(OC)c1 [EUGENOL]
MIC [1]: 800 µg/mL (≈ 4.87 mM) | MIC [2]: 800 µg/mL (≈ 4.87 mM) | MIC [3]: 400 µg/mL (≈ 2.44 mM) | MIC [4]: > 800 µg/mL | MIC [5]: > 800 µg/mL | MIC [6]: 100 µg/mL (≈ 0.609 mM) | MIC [7]: 800 µg/mL (≈ 4.87 mM) | MIC [8]: 400 µg/mL (≈ 2.44 mM) | MIC [9]: 200 µg/mL (≈ 1.22 mM) | MIC [10]: 50 µg/mL (≈ 0.304 mM) | MIC [11]: 800 µg/mL (≈ 4.87 mM) | MIC [12]: 400 µg/mL (≈ 2.44 mM)

CC1=CCC(C(C)C)=CC1 [GAMMA-TERPINENE]
MIC [1]: 100 µg/mL (≈ 0.734 mM) | MIC [2]: > 800 µg/mL | MIC [3]: 100 µg/mL (≈ 0.734 mM) | MIC [4]: > 800 µg/mL | MIC [5]: > 800 µg/mL | MIC [6]: 800 µg/mL (≈ 5.87 mM) | MIC [7]: > 800 µg/mL | MIC [8]: > 800 µg/mL | MIC [9]: > 800 µg/mL | MIC [10]: 50 µg/mL (≈ 0.367 mM) | MIC [11]: 50 µg/mL (≈ 0.367 mM) | MIC [12]: > 800 µg/mL

CC(C)=CCC/C(C)=C/CO [GERANIOL]
MIC [1]: 400 µg/mL (≈ 2.59 mM) | MIC [2]: 800 µg/mL (≈ 5.19 mM) | MIC [3]: 200 µg/mL (≈ 1.3 mM) | MIC [4]: > 800 µg/mL | MIC [5]: > 800 µg/mL | MIC [6]: 100 µg/mL (≈ 0.648 mM) | MIC [7]: 400 µg/mL (≈ 2.59 mM) | MIC [8]: 400 µg/mL (≈ 2.59 mM) | MIC [9]: 200 µg/mL (≈ 1.3 mM) | MIC [10]: 200 µg/mL (≈ 1.3 mM) | MIC [11]: 400 µg/mL (≈ 2.59 mM) | MIC [12]: 800 µg/mL (≈ 5.19 mM)

C=CC(C)(O)CCC=C(C)C (centres undefined) [LINALOOL]
MIC [1]: 400 µg/mL (≈ 2.59 mM) | MIC [2]: > 800 µg/mL | MIC [3]: 400 µg/mL (≈ 2.59 mM) | MIC [4]: > 800 µg/mL | MIC [5]: > 800 µg/mL | MIC [6]: 400 µg/mL (≈ 2.59 mM) | MIC [7]: 800 µg/mL (≈ 5.19 mM) | MIC [8]: 800 µg/mL (≈ 5.19 mM) | MIC [9]: 800 µg/mL (≈ 5.19 mM) | MIC [10]: 200 µg/mL (≈ 1.3 mM) | MIC [11]: 800 µg/mL (≈ 5.19 mM) | MIC [12]: > 800 µg/mL

C=CCc1ccc(OC)c(OC)c1 [METHYLEUGENOL]
MIC [1]: 800 µg/mL (≈ 4.49 mM) | MIC [2]: 800 µg/mL (≈ 4.49 mM) | MIC [3]: 400 µg/mL (≈ 2.24 mM) | MIC [4]: > 800 µg/mL | MIC [5]: > 800 µg/mL | MIC [6]: 200 µg/mL (≈ 1.12 mM) | MIC [7]: 800 µg/mL (≈ 4.49 mM) | MIC [8]: 800 µg/mL (≈ 4.49 mM) | MIC [9]: 800 µg/mL (≈ 4.49 mM) | MIC [10]: 200 µg/mL (≈ 1.12 mM) | MIC [11]: 800 µg/mL (≈ 4.49 mM) | MIC [12]: 800 µg/mL (≈ 4.49 mM)

CC1(C)CCC[C@]2(C)[C@@H](C=O)C(C=O)=CC[C@@H]12 [POLYGODIAL]
MIC [1]: 6.25 µg/mL (≈ 0.0267 mM) | MIC [6]: 50 µg/mL (≈ 0.213 mM) | MIC [11]: 3.13 µg/mL (≈ 0.0134 mM)

C=CCc1ccc2c(c1)OCO2 [SAFROLE]
MIC [1]: 200 µg/mL (≈ 1.23 mM) | MIC [2]: > 800 µg/mL | MIC [3]: 100 µg/mL (≈ 0.617 mM) | MIC [4]: > 800 µg/mL | MIC [5]: > 800 µg/mL | MIC [6]: 100 µg/mL (≈ 0.617 mM) | MIC [7]: > 800 µg/mL | MIC [8]: 400 µg/mL (≈ 2.47 mM) | MIC [9]: > 800 µg/mL | MIC [10]: 50 µg/mL (≈ 0.308 mM) | MIC [11]: 200 µg/mL (≈ 1.23 mM) | MIC [12]: 400 µg/mL (≈ 2.47 mM)

CC1=CCC(O)(C(C)C)CC1 (centres undefined) [TERPINEOL]
MIC [1]: 800 µg/mL (≈ 5.19 mM) | MIC [2]: > 800 µg/mL | MIC [3]: > 800 µg/mL | MIC [4]: > 800 µg/mL | MIC [5]: > 800 µg/mL | MIC [6]: 100 µg/mL (≈ 0.648 mM) | MIC [7]: > 800 µg/mL | MIC [8]: > 800 µg/mL | MIC [9]: 800 µg/mL (≈ 5.19 mM) | MIC [10]: 800 µg/mL (≈ 5.19 mM) | MIC [11]: 800 µg/mL (≈ 5.19 mM) | MIC [12]: > 800 µg/mL
